Our source for the cytotoxicity values is ChEMBL document CHEMBL4513216, “Probing the Open Global Health Chemical Diversity Library for Multistage-Active Starting Points for Next-Generation Antimalarials” (ACS Infect Dis, 2020).

This series can be described thus: Toxicity liver stage against HepG2, at 10uM. The class given is cell-based. On the set-up: test concentration 10 uM, cell line HepG2-A16-CD81EGFP. The note with it: human, HepG2-A16-CD81EGFP cells; read-out: INHIBITION
The method, boiled down:
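Uninfected HepG2-A16-CD81EGFP cells, 3 × 10^3 per well, 1536-well, plated on prespotted compound at 10 μM final, parasite-free screening media added to match infected plates; puromycin 10 μM positive, DMSO 0.5% negative; run in parallel with 48 h PbLuc assay at 37 °C, 5% CO2; viability by CellTiter-Glo luminescence, normalized to controls.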
Consider `Cc1cccc(N2CCCC3(C2)CN(S(=O)(=O)C2CC2)CCO3)c1` (stereo not drawn), for which the cytotoxicity at 10 µM was determined as 11%.
Regarding `COc1ccc(OCC(C)NS(C)(=O)=O)cc1` (stereo not drawn), the cytotoxicity at 10 µM was 16.6%.
Take `CC(C)c1nnc(CNc2ccc(SC(F)(F)F)cc2)o1`: the cytotoxicity at 10 µM came to 11.5%.
Consider `O=C(C1CCCC1)N1CCCC(c2cccc(-n3ccnc3)n2)C1` (stereo not drawn), for which the cytotoxicity at 10 µM was -5.52%.
The figure for `NC(=O)N1CC(OCc2cccc3ccccc23)C1` is -0.396%; for `Cc1nc[nH]c1CN1CCN(C(=O)C2CC2)[C@H]2CS(=O)(=O)C[C@H]21` it is 0.855%.
Regarding `COC(=O)CCc1c(C)nc2cc(O)nn2c1C`, the cytotoxicity at 10 µM is -7.18%.
As for `Nc1cccc(C2CN(C(=O)CN3CCOCC3)CCO2)n1` (stereo not drawn), the figure is -8.83%.
Regarding `Cc1ncc2c(n1)CCN(Cc1ncc(C(C)(C)C)o1)C2`, the cytotoxicity at 10 µM came to 14%.
In the case of `COc1cc(C(=O)N2CCC(c3n[nH]c(C4CC4)n3)CC2)ccc1C`, the cytotoxicity at 10 µM is 3.37%.
Take `CC(C)NC(=O)Cc1cnc(-n2cccc2)s1`: the cytotoxicity at 10 µM was -4.6%.
With `CCN(CC(C)C#N)C(=O)CSc1ccc(C(F)(F)F)cn1` (stereo not drawn), the cytotoxicity at 10 µM was 9.81%.
As for `Cc1ncc(CN(C)CC(O)c2cccc(C(F)(F)F)c2)s1` (stereo not drawn), the figure is 1.86%.
`Cc1cc(C)n(CC2(CNC(=O)C(c3ccccc3C)N(C)C)CC2)n1` (stereo not drawn): the cytotoxicity at 10 µM was 1.79%.
As for `Cc1ccc(-n2cccn2)cc1S(=O)(=O)N1C[C@H]2CC[C@@H](C1)N(C)C2`, the figure is 1.62%.
Regarding `CCN(CC)C(CNC(=O)CCc1nc(C(C)C)no1)c1ccco1` (stereo not drawn), the cytotoxicity at 10 µM turned out to be 5.91%.
Turning to `CCN(CC)C(=O)CCNC(=O)N1CCC(c2ccccc2)C1` (stereo not drawn), the cytotoxicity at 10 µM is -3.26%.
The figure for `CN(C)CCNC(=O)[C@H]1C[C@H]2CN(c3ncccn3)C[C@H]2N1C` is 9.52%.
On to `CNS(=O)(=O)c1cccc(C(C)NCc2ccc(C)o2)c1` (stereo not drawn), for which the cytotoxicity at 10 µM was -3.69%.
On to `CCC(C)NC(=O)c1ccccc1-n1cnnn1` (stereo not drawn), for which the cytotoxicity at 10 µM worked out at 13%.
On to `Cc1cc2cc(C(=O)N3CC[C@H](O)[C@]4(CCCO4)C3)ccc2o1`, for which the cytotoxicity at 10 µM is 1.01%.
As for `Cc1cc(-c2cnc(NCc3cccnc3)nc2C(C)(C)C)on1`, the figure is 49.6%; as for `CC(C)OCCCNC(=O)c1c(-n2cnnn2)sc2c1CCCC2`, 11.9%; as for `CCc1nnc(NC(=O)NCCN(C)C(=O)OC(C)(C)C)s1`, -1.6%.
For `O=C(CCc1cc2n(n1)CCCNC2)N1CCC(N2CCOC2=O)CC1`, the cytotoxicity at 10 µM came to 6.05%.
Turning to `Cc1cc(C)n(CCCNC(=O)[C@@H](C)NC(=O)OC(C)(C)C)n1`, the cytotoxicity at 10 µM was -8%.
As to `CCOC(=O)CSc1nnc([C@@H](N)C(C)CC)o1` (stereo partly drawn), the cytotoxicity at 10 µM amounted to 2%.
For the compound `CS(=O)(=O)C1(C(=O)NC2CCc3nccn3C2)CCCC1` (stereo not drawn), the cytotoxicity at 10 µM is -14%.
Regarding `CN(Cc1ccsc1)Cc1nc(-c2cnccn2)no1`, the cytotoxicity at 10 µM is -0.164%.
Regarding `Cc1ccc(F)cc1-n1c(CCCN2CCOCC2)n[nH]c1=O`, the cytotoxicity at 10 µM worked out at 7.32%.
`O=C(CN1CCCCC1Cn1cncn1)NC1CCN(C2CC2)CC1` (stereo not drawn): the cytotoxicity at 10 µM is -19.3%.
Consider `Cc1cnn(CC2CCCN2Cc2cc(=O)n3cc(C)ccc3n2)c1` (stereo not drawn), for which the cytotoxicity at 10 µM is -10.9%.
The figure for `Cc1ccc(S(=O)(=O)N2CC[C@@H]3C[C@H](NC(=O)c4n[nH]cc4Cl)[C@@H]32)cc1` is 4.31%.
As for `Cc1ncsc1CCN(C)Cc1ccc(CO)o1`, the cytotoxicity at 10 µM is -15.3%.
The figure for `Cc1cnn(CC2CN(Cc3nc4ccccc4n3C)CCO2)c1` (stereo not drawn) is 0.338%.
As to `CN(C)c1cc(CNC(=O)Nc2nncs2)ccn1`, the cytotoxicity at 10 µM was -20.5%.
Turning to `N#Cc1ccc2c(c1)CN(C(=O)C1CC=CC1)C2c1cnco1` (stereo not drawn), the cytotoxicity at 10 µM was -0.0499%.
As to `Cc1nc(N2CCCC2C(=O)NCc2ccsc2)nc2ccccc12` (stereo not drawn), the cytotoxicity at 10 µM came out at 6.03%.
In the case of `Cc1nc(-c2ccccc2)n(CC(=O)NC2CCCCC2)n1`, the cytotoxicity at 10 µM is -1.16%.
`CN1CCC(N2CCC(c3ccccc3C(=O)O)C2)CC1` (stereo not drawn): the cytotoxicity at 10 µM is -1.05%.
As to `Cc1ccc(CN2CCN(c3ncnc4[nH]cnc34)CC2CCO)cc1` (stereo not drawn), the cytotoxicity at 10 µM came to 28%.
As for `COc1ccc(CN2CCn3c(C(=O)N(C)C)cnc3C2)cc1`, the figure is -69.6%.
The figure for `Cc1ccc(CCNC(=O)Cn2nc(C)n(Cc3ccccc3)c2=O)o1` is 1.33%.
On to `Cc1ccccc1OC1CCN(C(=O)c2c[nH]c(=O)[nH]c2=O)CC1`, for which the cytotoxicity at 10 µM was determined as 5.25%.
Take `O=C(OC1CCC1)c1ncccc1C(F)(F)F`: the cytotoxicity at 10 µM was 10.6%.
Turning to `Cc1ccc(S(=O)(=O)N2CCOCC2C#N)cc1Br` (stereo not drawn), the cytotoxicity at 10 µM stood at 6.08%.
In the case of `CCN(Cc1cc(Cl)c(O)c(OC)c1)Cc1nc(COC)no1`, the cytotoxicity at 10 µM came out at 1.29%.
As for `Cc1nn(CCNS(=O)(=O)NCc2ccccc2)c(C)c1Cl`, the cytotoxicity at 10 µM is -6.49%.
Turning to `CS(=O)(=O)N1CCOC2(CCCC2)C1`, the cytotoxicity at 10 µM is -4.7%.
`O=C(Nc1ccccc1)[C@H]1C[C@H]2CN(C(=O)Nc3ccccc3)C[C@@H]1O2`: the cytotoxicity at 10 µM stood at 2.4%.
Turning to `Cc1cc(CN2CCN(Cc3ccc(C#N)cc3F)CC2)no1`, the cytotoxicity at 10 µM was determined as 1.71%.
As for `Cc1cnn(CCNCC(O)COc2cccc(C(F)(F)F)c2)c1` (stereo not drawn), the figure is -21.7%; as for `Cc1cc(NC(=O)CN2CCCC(Cn3cncn3)C2)no1` (stereo not drawn), -0.749%.
The figure for `CCc1ncc(C(=O)NCCn2c(C)cc(C)nc2=O)cn1` is -1.75%; for `COC(=O)[C@H](C)NC(=O)Cc1c(C)nc2c(c1C)c(=O)[nH]n2C` it is 10.7%; for `CC1CCN(CCCNC(=O)C2CCCCC2)CC1` it is -2.63%.
Consider `CN1CCOC2(CCCN(C(=O)C3CCCCC3)C2)C1` (stereo not drawn), for which the cytotoxicity at 10 µM is -6.66%.
`CS(=O)(=O)N1CCCC1Cn1cccn1` (stereo not drawn): the cytotoxicity at 10 µM was -10.2%.
As to `Cc1nnc2n1CCN(C(=O)CN1C(=O)C(C)Oc3ccccc31)C2` (stereo not drawn), the cytotoxicity at 10 µM is -0.905%.
Consider `NCCc1c(-c2ccccc2)[nH][nH]c1=O`, for which the cytotoxicity at 10 µM amounted to 5.95%.
As to `CCN1CCCC1CNCc1cc2cc(OC)c(OC)cc2[nH]c1=O` (stereo not drawn), the cytotoxicity at 10 µM stood at 2.63%.
Regarding `CNC(=O)C1CCCCN1C(=O)Cc1csc(-c2ccc(C)o2)n1` (stereo not drawn), the cytotoxicity at 10 µM stood at 8.61%.
As to `Cc1csc(N2CCCN(C(=O)Cc3cccs3)CC2)n1`, the cytotoxicity at 10 µM was -6.87%.
As for `CN(C)C(=O)c1cc(-c2ccc(S(C)(=O)=O)cc2)c2cnn(C)c2n1`, the cytotoxicity at 10 µM was 3.63%.
In the case of `Cc1ccc(F)c2c1N(C(=O)Cc1c(C)nn(C)c1C)CCC2`, the cytotoxicity at 10 µM came to 12.7%.
With `COC(=O)CNC(=O)Cn1ccc2ccc(F)cc21`, the cytotoxicity at 10 µM is -1.33%.
Consider `O=C(Nc1ccc(F)cc1F)N(CCC(F)(F)F)C[C@H](O)CO`, for which the cytotoxicity at 10 µM is -7.64%.
Consider `O=C(NC1CC1)[C@@H]1CCO[C@@H]2CCN(C3CCOCC3)C[C@H]21`, for which the cytotoxicity at 10 µM is -9.99%.
As to `Cc1cnn(C2CCCN(C(=O)c3cc[nH]n3)C2)c1` (stereo not drawn), the cytotoxicity at 10 µM is -18.3%.
Consider `CCOc1ccc(-c2ccnc(CC)n2)cc1C(=O)O`, for which the cytotoxicity at 10 µM is -11.1%.
In the case of `N#Cc1cccc(OCc2ccoc2C(=O)N2CCCCCC2)c1`, the cytotoxicity at 10 µM is 9.91%.
For `O=S(=O)(CCNCc1cccc2c1OCCO2)N1CCOCC1`, the cytotoxicity at 10 µM is -10.9%.
On to `Cc1ccc(C)c2c(C)c(C(=O)NCCC(=O)N3CCOCC3)oc12`, for which the cytotoxicity at 10 µM stood at 1.04%.
`O=C(CC1CCCCC1)NC1CCCc2nc(N3CCOCC3)ncc21` (stereo not drawn): the cytotoxicity at 10 µM is -5.24%.
`O=C(Cc1cn2ccccc2n1)N1CCCC(n2cccn2)C1` (stereo not drawn): the cytotoxicity at 10 µM is -5.16%.
As for `CCC(C)(C)NC(=O)CN(C)C(c1cccc(F)c1)c1ccccn1` (stereo not drawn), the figure is -3.15%.
The figure for `Cc1ccc(CN(C)C(=O)CN2CCOC(Cn3cncn3)C2)o1` (stereo not drawn) is -7.98%.
In the case of `CCC(=O)N1C[C@@H]2CCN(c3cnccn3)C[C@@H]2C1`, the cytotoxicity at 10 µM is -13.2%.
For the compound `O=C(O)C1(Cc2ccccc2Cl)CCN(c2ncccn2)CC1`, the cytotoxicity at 10 µM was found to be 7.04%.
`CC1(CCNC(=O)NCc2ccsc2)OCCO1`: the cytotoxicity at 10 µM is -6.21%.
As for `COCC(=O)N1CCCCC1c1ccncn1` (stereo not drawn), the figure is -27.8%; as for `COCC(NC1CSCCSC1)c1ccnn1C` (stereo not drawn), 4.34%; as for `O=C(O)C(c1ccc2c(c1)OCO2)N1CCC(O)(c2cccnc2)CC1` (stereo not drawn), 19.7%.
In the case of `O=C(NCC1(O)CCSC1)c1cccc(-n2cccn2)c1` (stereo not drawn), the cytotoxicity at 10 µM is -3.5%.
As to `O=C(CCn1cnnn1)N1CCCC(CO)(CCc2ccccc2)C1` (stereo not drawn), the cytotoxicity at 10 µM stood at 5.26%.
With `O=C(NC1CCCN(c2ncccn2)C1)c1ccoc1` (stereo not drawn), the cytotoxicity at 10 µM is -4.56%.
The figure for `Cc1ccccc1-n1c(C)cc(=O)[nH]c1=O` is -2.4%; for `CN(CCS(C)(=O)=O)C1CCCN(Cc2noc(C3CC3)n2)C1` (stereo not drawn) it is 14.6%; for `COc1cc(C(F)(F)F)sc1C(=O)O` it is -3.29%.
As to `Cc1nc(O)c2nnn(C[C@H]3CCCN3C(=O)C3CCCC3)c2n1`, the cytotoxicity at 10 µM was -26.9%.
Turning to `CCS(=O)(=O)N1CCc2c(CN3CCOCC3)cncc2C1`, the cytotoxicity at 10 µM was 4.35%.
With `O=C(NC1CCN(C(=O)C2CCCCC2)C1)c1ccncc1Cl` (stereo not drawn), the cytotoxicity at 10 µM turned out to be 10.4%.
Consider `CCCc1nc(N(C)CCc2noc(C(C)C)n2)c2cnn(C)c2n1`, for which the cytotoxicity at 10 µM is 3.86%.
As to `Cc1nn(C)c2cn(CC(=O)N3CCN(c4ccccn4)CC3)nc12`, the cytotoxicity at 10 µM amounted to 3.57%.
Regarding `CC(C)CCn1ccc(NC(=O)N2CCCC2C(C)(C)O)n1` (stereo not drawn), the cytotoxicity at 10 µM was 5.07%.
The figure for `CC(C)Cc1cc(C(=O)NC(C)(C)c2nnc(N)s2)n(C)n1` is 0.91%; for `O=C(C(CNCc1ccccn1)c1ccccc1)N1CCOCC1` (stereo not drawn) it is 0.983%.
As for `CCCc1nnc(SCC(=O)Nc2cc(C(C)(C)C)nn2C)[nH]1`, the cytotoxicity at 10 µM was determined as 10.7%.
